The text below walks through data of ChEMBL document CHEMBL1833896, “Acylglycinamides as inhibitors of glycine transporter type 1” (Bioorg Med Chem Lett, 2011).

Data set [1] can be described thus: Intrinsic clearance in rat microsomes. In kind it is ADME, Microsome.
A short description of data set [2]: Intrinsic clearance in human microsomes. In kind it is ADME, Microsome.
The nature of data set [3]: Lipophilicity, log D of the compound. The settings on record: chromatographic hydrophobicity index (CHI) method. In kind it is physicochemical. A digest of the protocol:
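Lipophilicity was measured by a chromatographic method.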

For data set [4], the species on record is Rattus norvegicus. Briefly: Liver blood flow in rat. The format is ADME, organism-based.
A short description of data set [5]: Ratio of drug level in brain to blood in rat. Particulars: read-out: BBR. The format is ADME, tissue-based.
Data set [6] is described as follows: Oral bioavailability in rat. The format is ADME, organism-based. Particulars: in vivo.

On to `COCCN(CC(=O)Nc1cc(F)cc(F)c1)C(=O)c1ccc(-c2ccccn2)cc1`, for which the figures for the CL in data set [1] and in data set [2] were 3 mL/min/g and 1.5 mL/min/g, respectively.
The logD is lipophilicity at a set pH, counting ionised and neutral species. Lower therefore signals a more hydrophilic compound. `CCC(C)N(CC(=O)Nc1cc(F)cc(F)c1)C(=O)c1ccc(-c2ccccn2)cc1` (configuration not stated) displayed a pH-dependent lipophilicity (logD) in data set [3] of 3.3. Besides, the CL is 3.8 mL/min/g in data set [1] and 4.3 mL/min/g in data set [2].
`O=C(CN(C(=O)C1CCOCC1)C1CCCCC1)Nc1cc(F)cc(F)c1`: the pH-dependent lipophilicity (logD) in data set [3] turned out to be 3.
The same measure, in the same setting: the value for `CN(C)CCOc1ccc(C(=O)N(CC(=O)Nc2cc(F)cc(F)c2)C2CCCCC2)cc1` was 2.4.
`O=C(CN(C(=O)c1cccnc1)C1CCCCC1)Nc1cc(F)cc(F)c1` had a logD in data set [3] of 2.7.
Consider `COCC(C)N(CC(=O)Nc1cc(F)cc(F)c1)C(=O)c1ccc(-c2ccccn2)cc1` (configuration not stated), for which the log distribution coefficient (logD) in data set [3] is 3. For the same compound, the CL stood at 4.2 mL/min/g in data set [1] and 5.8 mL/min/g in data set [2].
As to `COc1ccc(C(=O)N(Cc2csc(-c3ccccc3)n2)C2CCCCC2)cc1`, in data set [3], the pH-dependent lipophilicity (logD) was 4.6.
For `COc1ccc(C(=O)N(Cc2[nH]ncc2-c2ccccc2)C2CCCCC2)cc1`, in data set [3], the logD stood at 3.1.
Compound `CC(C)CN(CC(=O)Nc1cc(F)cc(F)c1)C(=O)c1ccc(-c2ccccn2)cc1` returned a logD in data set [3] of 3.3. In addition, the CL in data set [1] was 4.9 mL/min/g; in data set [2], 1.3 mL/min/g.
For the compound `COc1ccc(C(=O)N(Cc2cc(-c3ccccc3)on2)C2CCCCC2)cc1`, in data set [3], the pH-dependent lipophilicity (logD) came out at 4.2.
On to `COc1ccc(C(=O)N(Cc2c(C)noc2-c2ccccc2)C2CCCCC2)cc1`, for which the logD in data set [3] is 4.1.
The same measure, in the same setting: in the case of `O=C(CN(C(=O)c1ccc(N2CCCC2)nc1)C1CCCCC1)Nc1cc(F)cc(F)c1` it was 3.6; in that of `O=C(CN(C(=O)c1ccc(N2CCCC2)cc1)C1CCCCC1)Nc1cc(F)cc(F)c1`, 4.5; in that of `COc1ccc(C(=O)N(Cc2c[nH]c(-c3ccccc3)n2)C2CCCCC2)cc1`, 2.9.
Turning to `CN1CCC(C(=O)N(CC(=O)Nc2cc(F)cc(F)c2)C2CCCCC2)CC1`, in data set [3], the log distribution coefficient (logD) worked out at 1.8.
Take `CC(C)N(CC(=O)Nc1cc(F)cc(F)c1)C(=O)c1ccc(-c2ccccn2)cc1`: the pH-dependent lipophilicity (logD) in data set [3] was 3. Besides, the CL was 1.8 mL/min/g in data set [1] and less than 0.5 mL/min/g in data set [2].
One may read the bioavailability as the share of a dose that reaches the circulation, judged against a reference dose that is usually intravenous. Low readings indicate little systemic uptake, high ones much systemic uptake. In data set [4], `O=C(CN(C(=O)c1ccc(-c2ccccn2)cc1)C1CCCOC1)Nc1cc(F)cc(F)c1` (racemic) yielded a QH of 75%. In data set [3], this compound displayed a log distribution coefficient (logD) of 2.7. The CL in data set [1] stood at 2 mL/min/g; in data set [2], 2.9 mL/min/g. Also, the Kp in data set [5] is 0.2. Also, the bioavailability in data set [6] was determined as 15%.
As for `COc1ccc(C(=O)N(Cc2cn(-c3ccccc3)nn2)C2CCCCC2)cc1`, the logD in data set [3] came to 3.5.
`Cn1ccc(C(=O)N(CC(=O)Nc2cc(F)cc(F)c2)C2CCCCC2)n1` had a logD in data set [3] of 3.
In data set [3], `CCC(COC)N(CC(=O)Nc1cc(F)cc(F)c1)C(=O)c1ccc(-c2ccccn2)cc1` (configuration not stated) displayed a logD of 3.3. Further, the figures for the CL in data set [1] and in data set [2] were 6.7 mL/min/g and 9.6 mL/min/g, respectively.
`O=C(CN(C(=O)c1ccc(-c2ccccn2)cc1)C1CCOCC1)Nc1cc(F)cc(F)c1` returned a QH in data set [4] of 75%. Besides, the log distribution coefficient (logD) in data set [3] is 2.5. Also, the CL in data set [1] was 0.6 mL/min/g; in data set [2], less than 0.5 mL/min/g. Besides, the Kp in data set [5] came to 0.2. The compound further gave a bioavailability in data set [6] of 25%.
`O=C(CN(C(=O)c1ccc(-c2ccccn2)cc1)C1CCCCC1)Nc1cc(F)cc(F)c1` yielded a logD in data set [3] of 3.7. For the same compound, the CL in data set [1] stood at 15.4 mL/min/g; in data set [2], 5.2 mL/min/g.
In data set [3], `O=C(CN(CC1CCC1)C(=O)c1ccc(-c2ccccn2)cc1)Nc1cc(F)cc(F)c1` displayed a logD of 3.5. Besides, the CL stood at 4.8 mL/min/g in data set [1] and 2 mL/min/g in data set [2].
Turning to `COc1ccc(C(=O)N(CC(=O)Nc2cc(F)cc(F)c2)C2CCCCC2)cc1`, the logD in data set [3] was determined as 3.7.
In data set [3], `O=C(CN(C(=O)c1ccc(-n2ccnc2)cc1)C1CCCCC1)Nc1cc(F)cc(F)c1` showed a logD of 2.7. The values for the CL in data set [1] and in data set [2] were 1.2 mL/min/g and 6.1 mL/min/g, respectively.
For `O=C(CN(CC1CC1)C(=O)c1ccc(-c2ccccn2)cc1)Nc1cc(F)cc(F)c1` the same measures were 3.1, 5 mL/min/g and less than 0.5 mL/min/g.
The corresponding values for `O=C(CN(C(=O)c1ccc(-c2ccccn2)cc1)C1CCOC1)Nc1cc(F)cc(F)c1` (configuration not stated) are 2.5, 3.2 mL/min/g and 3.9 mL/min/g.
For `O=C(CN(C(=O)c1ccc(-c2ccccn2)cc1)C1CCCC1)Nc1cc(F)cc(F)c1`, in data set [3], the logD was found to be 3.4. For the same compound, the CL stood at 3.7 mL/min/g in data set [1] and 1.9 mL/min/g in data set [2].
Regarding `COc1ccc(C(=O)N(Cc2ccc(-c3ccc(Cl)cc3)o2)C2CCCCC2)cc1`, the pH-dependent lipophilicity (logD) in data set [3] was found to be 5.
